Reference: ChEMBL document CHEMBL1143032, “The concise synthesis of chalcone, indanone and indenone analogues of combretastatin A4” (Bioorg Med Chem, 2007)

What was measured:
CA46 = assay: Growth inhibition of CA46 cells; assay type: functional; settings: Homo sapiens
MCF7 = assay: Growth inhibition of MCF7 cells after 48 hrs; assay type: functional; settings: Homo sapiens, MCF7, 48 h
[1] = Inhibition of bovine brain tubulin polymerization; design: species or system Bos taurus
Method in brief: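 Tubulin assembly assay. The parameter measured was inhibition of the extent of assembly.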

GI50 (MCF7)	IC50 [1]	SMILES	GI50 (CA46)
		COc1ccc(-c2[nH]c3cc(OC)ccc3c2C(=O)c2cc(OC)c(OC)c(OC)c2)cc1	0.045 µM
> 1 µM	6.6 µM	COc1ccc(/C=C(\C(=O)c2cc(OC)c(OC)c(OC)c2)c2ccc(OC)cc2)cc1	
	36 µM	COc1ccc(C2=C(C(=O)c3cc(OC)c(O)c(OC)c3)c3cc(O)c(OC)cc3C2=O)cc1O	
> 1 µM	2.5 µM	COc1ccc(/C=C(/C(=O)c2cc(OC)c(OC)c(OC)c2)c2ccc(OC)cc2)cc1	
0.026 µM		COc1ccc(/C=C\c2cc(OC)c(OC)c(OC)c2)cc1O [COMBRETASTATIN A4]	

SMILES	GI50 (MCF7)	IC50 [1]	GI50 (CA46)
COc1ccc(C2=C(C(=O)c3cc(OC)c(OC)c(OC)c3)C(=O)c3cc(OC)c(OC)c(OC)c32)cc1O		20 µM	
